Results as given in article PMC8463279 (Acta Pharmaceutica Sinica. B, 2021).
≈ marks a conversion by molar mass, not a printed value. Where two headings read alike, the source gives them in different places.

What was measured:
[1] = test system: P. falciparum strain GB4; test: Parasites growth inhibition assay, strain GB4; type: cell-based; details: Plasmodium falciparum
Method in brief: (§1)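 P. falciparum grown in type O human red cells in RPMI 1640 with Albumax I, hypoxanthine, bicarbonate, 15 mmol/L HEPES and gentamycin, under 5% O₂/5% CO₂/90% N₂. Synchronised with alanine/HEPES or 5% sorbitol. Mid-ring parasites (0.5% parasitemia, 2% hematocrit) exposed to serially diluted test compound in triplicate for 72 h at 37 °C.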

[2] = test system: P. falciparum strain C2A; test: Parasites growth inhibition assay, strain C2A; type: cell-based; details: Plasmodium falciparum
Method in brief: as §1

[3] = test system: P. falciparum strain Fab9; test: Parasites growth inhibition assay, strain Fab9; type: cell-based; details: Plasmodium falciparum
Method in brief: as §1

[4] = test system: P. falciparum strain 803; test: Parasites growth inhibition assay, strain 803; type: cell-based; details: Plasmodium falciparum
Method in brief: as §1

[5] = test system: wildtype (WT) D10 parasites; test: Parasites growth inhibition assay, wildtype D10 strain; type: cell-based; details: Plasmodium falciparum
Method in brief: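 Wildtype D10 or yDHOD-transgenic D10 parasites were challenged with test compound with or without 50 nmol/L proguanil. Growth inhibition used SYBR Green I: mid-ring cultures at 0.5% parasitemia and 2% hematocrit, in triplicate, for 72 h at 37 °C under 5% O₂/5% CO₂. Plates were freeze-thawed and lysed with SYBR Green I buffer, and fluorescence read at 485/538 nm. EC50 by nonlinear regression.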

[6] = test system: 3D7 strain of P. falciparum; test: Parasites growth inhibition assay; type: cell-based; details: Plasmodium falciparum
Method in brief: as §1

[7] = test system: P. falciparum strain PC26; test: Parasites growth inhibition assay, strain PC26; type: cell-based; details: Plasmodium falciparum
Method in brief: as §1

[8] = test system: P. falciparum strain CP286; test: Parasites growth inhibition assay, strain CP286; type: cell-based; details: Plasmodium falciparum
Method in brief: as §1

[9] = test system: HepG2 cells; test: Cytotoxicity assay; type: cell-based, Human; details: CC50 / EC50 on 3D7
Method in brief: (§2)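 HepG2 cells in DMEM with 10% FBS and penicillin-streptomycin, seeded at 6,000/well and attached overnight at 37 °C, 5% CO₂. Test compound in DMSO diluted into medium and added; 24 h incubation. CCK-8 added for 2–4 h, then absorbance read at 450 nm. CC50 (reported as EC50) from nonlinear logistic regression. SI is CC50 over 3D7 EC50.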

[10] = Cytotoxicity assay; type: cell-based, Human; details: human, HepG2 cells
Method in brief: as §2

[11] = Measurement of solubility; type: physicochemical; details: thermodynamic from solid
Method in brief: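 Solid added to solvent to supersaturation and shaken 24 h at room temperature, then centrifuged and filtered. Aqueous supernatants were quantified by reversed-phase HPLC against a standard curve prepared in methanol. For organic solvents, the dissolved solid was weighed after removing solvent under reduced pressure.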

[12] = test system: P. falciparum strain Dd2; test: Parasites growth inhibition assay, strain Dd2; type: cell-based; details: Plasmodium falciparum
Method in brief: as §1

[13] = molecular target: T1, PF12 bc1 complex (PF11 changes plus Y279S) (Saccharomyces cerevisiae, UniProt P00163, C133V/C134L/F296L/H141Y/I299L/L275F/M295V/R283K/V135P/Y136W/Y279S); details: cited from earlier work
[14] = molecular target: T2, wildtype yeast bc1 complex (Saccharomyces cerevisiae, UniProt P00163); details: at 1 μmol/L; cited from earlier work
[15] = molecular target: T1, PF12 bc1 complex (PF11 changes plus Y279S); test: Decylubiquinol-cytochrome c reductase activity, yeast bc1 mutant PF12; type: biochemical
[16] = molecular target: T2, wildtype yeast bc1 complex; test: Decylubiquinol-cytochrome c reductase activity, wildtype yeast bc1; type: biochemical; details: at 10 μmol/L, data not shown
Method in brief: (§3)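 Yeast cytochrome b mutants carry P. falciparum-like substitutions and are otherwise isogenic. Mitochondria from mid-log YPGal cultures were made via zymolyase protoplasts, osmotic shock and differential centrifugation; bc1 content came from dithionite-reduced spectra. Assay at room temperature: 20 µmol/L cytochrome c in 10 mmol/L potassium phosphate pH 7, 0.01% lauryl-maltoside, 1 mmol/L KCN. bc1 was 6 nmol/L (wildtype) or 20 nmol/L (mutants), started with 40 µmol/L decylubiquinol.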

[17] = molecular target: T3, PfNDH2 (Plasmodium falciparum, UniProt Q8I302); test: Enzymatic activity assay of PfNDH2; type: biochemical, P. falciparum
T3 sequence (Q8I302 1-533): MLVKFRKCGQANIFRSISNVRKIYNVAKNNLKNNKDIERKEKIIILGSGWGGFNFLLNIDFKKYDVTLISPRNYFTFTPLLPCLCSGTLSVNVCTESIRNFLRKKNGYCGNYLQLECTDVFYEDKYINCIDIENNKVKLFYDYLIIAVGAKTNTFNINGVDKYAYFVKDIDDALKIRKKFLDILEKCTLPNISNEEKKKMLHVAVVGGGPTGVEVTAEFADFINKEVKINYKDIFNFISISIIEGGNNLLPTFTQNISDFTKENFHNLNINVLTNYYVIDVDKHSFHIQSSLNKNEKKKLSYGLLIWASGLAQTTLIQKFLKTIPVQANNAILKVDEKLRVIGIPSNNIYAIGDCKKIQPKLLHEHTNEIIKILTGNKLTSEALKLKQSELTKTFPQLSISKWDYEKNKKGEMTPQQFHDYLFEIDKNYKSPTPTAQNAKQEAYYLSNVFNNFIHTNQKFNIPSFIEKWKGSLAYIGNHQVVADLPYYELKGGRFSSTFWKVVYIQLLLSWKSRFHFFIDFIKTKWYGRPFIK
Method in brief: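 Reaction started with enzyme; NADH decrease followed continuously at 340 nm (ε 6220 L/(mol·cm)); IC50 by nonlinear regression. Kinetics varied UQ₁ (5–100 µmol/L) or NADH (10–600 µmol/L) at several inhibitor concentrations; Lineweaver–Burk analysis.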

[18] = molecular target: PF11 bc1 complex with P. falciparum-like modifications in the Qo-site (Saccharomyces cerevisiae, UniProt P00163, C133V/C134L/F296L/H141Y/I299L/L275F/M295V/R283K/V135P/Y136W); test: Decylubiquinol-cytochrome c reductase activity, yeast bc1 mutant PF11; type: biochemical
Method in brief: as §3

[19] = molecular target: PFQi4 bc1 complex with P. falciparum-like modifications in the Qi-site (Saccharomyces cerevisiae, UniProt P00163, A191L/F225L/I17L/I195F/I226L/L198I/L40F/M221F/Q22C/S20Y/S34F/V41F/Y16H); test: Decylubiquinol-cytochrome c reductase activity, yeast bc1 mutant PFQi4; type: biochemical
Method in brief: as §3

[20] = molecular target: T4, Pfbc1 (Plasmodium falciparum, UniProt Q02768); test: Decylubiquinol-cytochrome c reductase activity of Pfbc1; type: biochemical, P. falciparum
T4 sequence (Q02768 1-376): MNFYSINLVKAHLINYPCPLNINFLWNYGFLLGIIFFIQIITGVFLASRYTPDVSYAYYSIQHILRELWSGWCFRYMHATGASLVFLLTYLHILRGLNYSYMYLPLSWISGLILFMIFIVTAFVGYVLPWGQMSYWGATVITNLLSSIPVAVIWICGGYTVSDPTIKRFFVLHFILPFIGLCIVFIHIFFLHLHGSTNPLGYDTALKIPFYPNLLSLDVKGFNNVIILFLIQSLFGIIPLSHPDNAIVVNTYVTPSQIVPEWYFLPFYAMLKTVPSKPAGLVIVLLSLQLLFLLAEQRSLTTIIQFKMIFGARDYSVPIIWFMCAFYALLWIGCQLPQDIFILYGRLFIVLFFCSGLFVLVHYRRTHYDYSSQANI

[21] = test system: Plasmodium yoelii-infected mouse models; test: In vivo efficacy study on P. yoelii-infected mice; details: once a day for 4 days
Method in brief: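 Female BALB/c mice (25 g, 6–8 weeks), specific pathogen-free, five per group. Infected intraperitoneally with about 1×10⁶ P. yoelii-infected red cells on Day 0, then randomised. Test compound in aqueous 5% DMSO / 18% PEGylated castor oil given intraperitoneally once daily for 4 days from Day 1. Chloroquine and DMSO groups included. Parasitemia by Giemsa-stained smear microscopy; survival followed, with CO₂ euthanasia at distress. Mean ± SD, n = 5.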

[22] = test system: various P. falciparum strains; test: Parasites growth inhibition on the panel of various P. falciparum strains; type: cell-based, Plasmodium falciparum; details: all strains of Table 2
Method in brief: as §1

[23] = 0.01 mol/L HCl, pH 2, simulated gastric fluid
[24] = dichloromethane, organic solvent or mixture
[25] = methanol, organic solvent or mixture

Row | Compound | EC50 [1] [nM] | EC50 [2] [nM] | EC50 [3] [nM] | EC50 [4] [nM] | EC50 [5] [nM] | EC50 [6] [nM] | EC50 [7] [nM] | EC50 [8] [nM] | SI (selectivity index) [9] | CC50 at 24 h [10] [nM] | solubility at 24 h [11, 23] [mM] | solubility at 24 h [11, 24] [mM] | solubility at 24 h [11, 25] [mM] | solubility at 24 h ([11]; water) [mM] | EC50 [12] [nM] | also measured
1 | Cc1c(-c2ccc(Cc3ccc(OC(F)(F)F)cc3)c(CN(C)C)c2)[nH]c2cccc(F)c2c1=O [Compound 24] | 1.02 | 1.44 | 6.01 | 9.3 | 3.23 | 2.09 | 3.17 | 4.56 | >4785 | > 10000 | 0.496 (≈ 240 µg/mL) | 19 (≈ 9210 µg/mL) | 110 (≈ 53300 µg/mL) | 0.04 (≈ 19.4 µg/mL) | 2.05 | –
2 | O=C1C(O)=C([C@H]2CC[C@H](c3ccc(Cl)cc3)CC2)C(=O)c2ccccc21 [Atovaquone, atovaquone, reference compound] | – | – | – | – | – | 0.45 | – | – | – | > 10000 | 0.0006 (≈ 0.22 µg/mL) | 29 (≈ 10600 µg/mL) | 29 (≈ 10600 µg/mL) | 0.0007 (≈ 0.257 µg/mL) | – | Increase of mid-point inhibitory concentration PF12 compared to PF11 [13]: > 100 fold; Inhibition of wildtype yeast bc1 complex [14]: fully inhibited
3 | CCCN(C)Cc1cc(-c2[nH]c3cccc(F)c3c(=O)c2C)ccc1Cc1ccc(OC(F)(F)F)cc1 [RYL-581] | 0.23 | 0.29 | 0.27 | 0.96 | 0.7 | 0.056 | 0.31 | – | >178,571 | > 10000 | 0.428 (≈ 219 µg/mL) | 64 (≈ 32800 µg/mL) | 37 (≈ 19000 µg/mL) | 0.0136 (≈ 6.97 µg/mL) | 0.44 | IC50 [15]: ~1000 nM; Increase of mid-point inhibitory concentration PF12 compared to PF11 [15]: three-fold; Inhibition of wildtype yeast bc1 complex [16]: only slight inhibition; Potency on PfNDH2 decreased as compared to RYL-552 [17]: 11 fold; IC50 ([17]; IC50 PfNDH2, 200 μmol/L NADH, 100 μmol/L UQ1): 42.2 nM; Type of inhibition of PfNDH2 (Lineweaver–Burk) ([17]; substrates Q (UQ1) and NADH varied): non-competitive; IC50 [18]: ~300 nM; IC50 [19]: ~10000 nM; Resistance of PFQi4 bc1 complex compared to wild type [19]: increased reactivity; IC50 [20]: 0.51 nM; Day by which parasites were completely cleared ([21]; 3 mg/kg/d intraperitoneal): ≤ 22 days; Final survival rate ([21]; 3 mg/kg/d intraperitoneal, 5 mice): 80%; Day by which all mice were cured ([21]; 10 mg/kg/d intraperitoneal): ≤ 16 days; Survival rate ([21]; 10 mg/kg/d intraperitoneal, 5 mice): 100%; EC50 values on various strains, in words [22]: sub-nanomolar
4 | Cc1c(-c2ccc(Cc3ccc(OC(F)(F)F)cc3)c(CN3CCCC3)c2)[nH]c2cccc(F)c2c1=O [Compound 25] | 1.41 | 7.01 | 5.33 | 9.81 | 2.32 | 2.89 | 3.3 | 4.81 | >3460 | > 10000 | 0.45 (≈ 230 µg/mL) | 30 (≈ 15300 µg/mL) | 37 (≈ 18900 µg/mL) | 0.0163 (≈ 8.32 µg/mL) | 2.18 | –
5 | CCCCCN(C)Cc1cc(-c2[nH]c3cccc(F)c3c(=O)c2C)ccc1Cc1ccc(OC(F)(F)F)cc1 [Compound 30] | – | – | – | – | – | 0.61 | – | – | >16,393 | > 10000 | 0.337 (≈ 182 µg/mL) | 370 (≈ 200000 µg/mL) | 34 (≈ 18400 µg/mL) | 0.0064 (≈ 3.46 µg/mL) | – | –
6 | CCCCCCCN(C)Cc1cc(-c2[nH]c3cccc(F)c3c(=O)c2C)ccc1Cc1ccc(OC(F)(F)F)cc1 [Compound 31] | – | – | – | – | – | 0.3 | – | – | >33,333 | > 10000 | 0.0194 (≈ 11 µg/mL) | 420 (≈ 239000 µg/mL) | 32 (≈ 18200 µg/mL) | 0.002 (≈ 1.14 µg/mL) | – | –
